# High-throughput results from PubChem BioAssay.
# TLR4-MyD88 BLA – blocks binding of human TLR4 to MyD88 | O00206+Q99836 | HeLa CL3-4 TLR4/MyD88 BLA complementation, FRET ratio | inhibition, % at 8.4 µM | 200,000 tested, 0.18% active; in the data active means inhibition above about 25%;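 further: 0% = vehicle and 100% = reference inhibitor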
# TLR9-MyD88 block – inhibitors of human TLR9-MyD88 binding; inhibition, % at 4.98 µM; Q9NR96+Q99836; 340,000 tested, 0.21% active; AID 504734; CHO BLA complementation TLR9-MyD88, CCF4 FRET ratio;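 active means inhibition above the mean over all tested compounds plus 3 SD, cut at about 21% in these data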;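 further: 0% = DMSO only wells and 100% = clavulanate BLA inhibitor control wells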
# Target sequence (Q99836 whole entry, looked up): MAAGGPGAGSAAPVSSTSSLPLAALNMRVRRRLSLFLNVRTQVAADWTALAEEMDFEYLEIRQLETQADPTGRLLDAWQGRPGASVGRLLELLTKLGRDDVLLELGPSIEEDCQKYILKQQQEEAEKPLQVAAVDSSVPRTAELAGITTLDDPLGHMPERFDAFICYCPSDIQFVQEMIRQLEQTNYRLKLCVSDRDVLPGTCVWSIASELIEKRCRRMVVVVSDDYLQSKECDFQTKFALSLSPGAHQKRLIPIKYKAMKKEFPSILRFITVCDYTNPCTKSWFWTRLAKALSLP
# Target sequence (Q9NR96 whole entry, looked up): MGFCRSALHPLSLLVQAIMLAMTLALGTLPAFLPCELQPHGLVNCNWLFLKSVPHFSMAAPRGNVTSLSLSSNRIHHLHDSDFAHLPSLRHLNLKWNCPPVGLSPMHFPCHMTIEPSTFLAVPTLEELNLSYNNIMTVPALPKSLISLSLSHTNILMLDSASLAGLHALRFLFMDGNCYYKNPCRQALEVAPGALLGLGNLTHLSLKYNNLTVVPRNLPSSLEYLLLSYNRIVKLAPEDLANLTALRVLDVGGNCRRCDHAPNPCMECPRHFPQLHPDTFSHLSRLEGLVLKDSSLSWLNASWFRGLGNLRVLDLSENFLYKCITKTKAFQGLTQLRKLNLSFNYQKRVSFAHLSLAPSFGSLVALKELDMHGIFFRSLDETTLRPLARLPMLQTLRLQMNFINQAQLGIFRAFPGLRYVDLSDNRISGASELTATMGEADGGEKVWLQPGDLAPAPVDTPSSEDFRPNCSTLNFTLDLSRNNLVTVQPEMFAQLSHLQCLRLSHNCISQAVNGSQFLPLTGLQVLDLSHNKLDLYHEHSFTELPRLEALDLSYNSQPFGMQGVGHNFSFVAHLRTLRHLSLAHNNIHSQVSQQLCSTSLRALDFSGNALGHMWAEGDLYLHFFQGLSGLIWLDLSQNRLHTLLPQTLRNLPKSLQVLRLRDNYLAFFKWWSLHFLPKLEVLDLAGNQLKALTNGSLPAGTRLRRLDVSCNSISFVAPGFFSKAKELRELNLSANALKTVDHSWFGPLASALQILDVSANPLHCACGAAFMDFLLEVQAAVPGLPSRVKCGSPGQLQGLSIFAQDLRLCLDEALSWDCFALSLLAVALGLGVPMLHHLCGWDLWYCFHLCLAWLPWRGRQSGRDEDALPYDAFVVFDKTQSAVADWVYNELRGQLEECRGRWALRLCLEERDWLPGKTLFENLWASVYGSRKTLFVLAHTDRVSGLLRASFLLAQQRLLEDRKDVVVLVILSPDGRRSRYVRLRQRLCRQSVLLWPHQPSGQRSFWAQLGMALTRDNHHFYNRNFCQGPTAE
# NOD2-RIPK2 inh – blocks binding of human NOD2 to RIPK2; CHO BLA complementation NOD2-RIPK2, CCF4 ratio; O43353; 360,000 tested, 0.38% active; inhibition, % at 4.98 µM; AID 624267; in the data active means inhibition above about 21%;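 further: 0% = vehicle only and 100% = reference blocker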
# XBP1 UPR activ – activators of adaptive arm of unfolded protein response (XBP1) | CHO-XBP1 luciferase reporter, IRE1-XBP1 UPR activation, luminescence; percent of tunicamycin response, DMSO as zero | activation, % at 20 µM | 330,000 tested, 0.33% active | AID 463104;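 active means versus positive control, 20 µM dose yields 30% or more activation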;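 further: 100% = tunicamycin at 10 µg/mL and 0% = DMSO only wells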
#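 Material: CHO-XBP1 cells stably carrying IRE1-XBP1-driven luciferase reporter / Amount: 1000 cells per well / Compound: 20 µM, 1% DMSO / Times: 6 h treatment, 37 °C / Detection: luciferase luminescence / Measure: % activation of reporter signal versus tunicamycin and DMSO controls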
# CHOP UPR activ – apoptotic UPR (CHOP) activation. CHO-CHOP luciferase reporter, luminescence; percent of tunicamycin response over DMSO baseline. activation, % at 10 µM. 330,000 tested, 0.34% active;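 active means at 10 µM dose, activation of 40% or more, normalized to positive control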;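 further: 100% = tunicamycin at 10 µg/mL and 0% = DMSO alone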
#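 Evaluation: % reporter activation, DMSO baseline versus tunicamycin full activation; System: CHO-CHOP luciferase reporter cell line; Input: 500 cells/well; Incubation: 6 h compound treatment, 37 °C; Measured by: Steady-Glo luciferase luminescence; Dosing: one dose, 10 µM in 0.5% DMSO; Buffer or medium: F12 medium, 10% FBS; Benchmarks: positive tunicamycin 10 µg/mL, negative DMSO alone.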
# CHOP inh – CHOP inhibition in unfolded protein response; CHO-K1 CHOP-promoter luciferase, tunicamycin-induced, 15-18 h; inhibition, % at 10 µM; 220,000 tested, 3.8% active;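 active means compounds that reduced the stress-induced luciferase reporter signal by more than about 70% of percent inhibition, limit read from the data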;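 further: 0% = tunicamycin plus vehicle and 100% = wells without tunicamycin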
# * = called active by the depositor; nt = no result given. The sample as a whole holds a higher share of hits than the screen did.
SMILES,TLR4-MyD88 BLA,TLR9-MyD88 block,NOD2-RIPK2 inh,XBP1 UPR activ,CHOP UPR activ,CHOP inh
Cc1cnc(C)c(Nc2nc(C(N)Cc3ccc(C(F)(F)F)cc3)cs2)n1 (stereo not drawn),nt,nt,-10.8,nt,nt,nt
O=C(Nc1ccc2c(c1)CCC2)c1cc(S(=O)(=O)Nc2ccc(F)cc2)c(Cl)cc1Cl,-3.9,-2.5,-9.2,-1.5,-0.1,78.2*
CCC(C)C(NC(=O)c1ccccc1NC(=O)c1ccc(OC)cc1)C(=O)NCc1ccco1 (stereo not drawn),1.6,-10.8,-11.7,-1.0,0.2,71.2*
Nc1ccc(Oc2ccc3nc(-c4ccccc4)c(-c4ccccc4)nc3c2)cc1,0.6,4.6,-3.5,9.7,6.5,34.4
COc1ccc(-c2nc(-c3ccc(O)cc3O)cs2)cc1OC,-7.8,3.4,-6.4,nt,nt,85.1*
Cc1cc(C(=O)NNC(=O)c2ccc(Cl)cc2Cl)c(C)o1,nt,2.3,-3.4,1.9,0.9,nt
Cc1nc2ccccc2c(=O)n1NC(=O)Cc1ccc([N+](=O)[O-])cc1,-11.9,4.5,5.3,1.1,-0.6,9.0
C#CCCOC(=O)N1C2=NC(C(=O)OC)=C(C(=O)OC)[C@@H]3Nc4ccccc4[C@]23C[C@H]1C(=O)OC,nt,-16.4,-3.1,nt,nt,nt
O=C1CCCC(=O)N1c1ccc(N2CCN(c3ccccc3)CC2)c([N+](=O)[O-])c1,3.6,3.2,-3.0,-1.0,-1.4,11.0
C/C(=N\NC(=S)NC1CCCCC1)c1c(F)cccc1F,-17.6,7.5,-3.2,-0.3,1.9,80.2*
C/C(=N\NC(=O)Nc1ccccc1)c1ccc2ccccc2c1,-8.9,-4.7,-3.8,0.4,-2.6,80.3*
S=C(NNc1ccnc2cc(Cl)ccc12)Nc1ccc(Cl)cc1Cl,nt,-0.3,-3.3,8.6,6.6,96.0*
CCCCC/C=C\CC(O)/C=C/c1cccc(CC(O)CCCCO)n1 (stereo not drawn),nt,nt,nt,nt,nt,11.3
Cc1ccc(CCc2nnc(SCC(=O)Nc3cccc(Cl)c3)n2-c2ccccc2)o1,7.8,-19.1,8.1,-1.1,-1.0,84.9*
O=C(CCN1C(=O)C2CCCCC2C1=O)N1CCN(S(=O)(=O)c2ccccc2)CC1 (stereo not drawn),nt,-4.6,4.5,-1.9,-0.1,nt
O=C1CN(C(=O)CNCc2cccc(Cl)c2)c2ccccc2N1,nt,8.5,-2.6,-2.8,1.8,13.6
Cc1ccc(-c2nnn(CC(=O)N(c3cccc(F)c3)C(C(=O)NC(C)(C)C)c3ccco3)n2)o1 (stereo not drawn),-4.4,14.4,4.7,0.8,-2.1,94.9*
CC(=O)Nc1nc(C)nc(-c2ccccc2OC(C)=O)n1,14.6,-1.1,6.1,0.0,-0.7,9.2
CC(C)(C)NC(=O)NC(=O)CN1CCN(c2ncc(C(F)(F)F)cc2Cl)CC1,-1.6,2.8,-19.5,-2.8,-1.8,78.2*
O=C(CCNC(=O)C1CCN(S(=O)(=O)c2ccc(F)cc2)CC1)NCc1ccccn1,nt,-2.1,-3.4,nt,nt,nt
Nc1nc(Nc2ccccc2)nc(NCc2ccco2)c1[N+](=O)[O-],-0.1,-7.5,-1.6,4.3,1.6,85.9*
O=C(/C=C/c1ccc(Cl)cc1)N(c1ccccn1)C1CCCCC1,-8.3,3.1,-6.5,-2.5,-0.5,70.4*
COc1ccc(Sc2nnc(-c3ccccc3)cc2C#N)cc1,5.2,-6.8,0.6,-2.4,0.4,90.3*
O=C(COc1ccc(Cl)cc1Cl)NCCCCc1ccccc1,12.6,-8.0,-4.6,-1.0,2.8,84.8*
O=S(=O)(/N=C(/c1ccc(F)cc1)N1CCCCC1)c1ccc(Cl)cc1,4.9,1.8,9.4,0.0,0.3,-7.6
SMILES,TLR4-MyD88 BLA,TLR9-MyD88 block,NOD2-RIPK2 inh,XBP1 UPR activ,CHOP UPR activ,CHOP inh
Cn1c(N)c(C(=O)c2ccc(C#N)cc2)c(=O)n(C)c1=O,8.5,-1.7,3.5,-0.5,1.5,4.7
CC(C)(C)c1ccc(S(=O)(=O)Nc2ccc(Cc3ccncc3)cc2)cc1,-3.5,-8.9,0.8,0.7,3.9,79.3*
C=CCN(CC=C)C(=O)c1ccc(OC2CCN(Cc3ccccn3)CC2)cc1,-20.7,-4.6,-3.6,-3.5,1.0,3.4
O=C1N=C(N2CCN(c3ccccc3)CC2)S/C1=C\c1cn[nH]c1-c1ccccc1,2.5,-7.3,-9.2,-0.9,0.4,20.5
CCn1c(O)c(/C=C2\C=Nc3ccccc32)sc1=Nc1ccccc1,1.8,8.1,0.0,9.3,1.5,78.7*
CC(C)CN(C(=O)CSc1nc2ccccc2c(=O)n1C)C1CCS(=O)(=O)C1 (stereo not drawn),nt,3.0,5.4,-1.4,1.0,nt
CN1C(=O)c2cccc(NC(=O)CCc3ccccc3)c2C1=O,4.8,9.0,1.0,2.5,0.4,-3.8
